Assay results from ChEMBL document CHEMBL3232764, “Influence of the adamantyl moiety on the activity of biphenylacrylohydroxamic acid-based HDAC inhibitors” (Eur J Med Chem, 2014).

Legend:
HCT-116 = experiment: Antiproliferative activity against human HCT116 cells assessed as growth inhibition after 72 hrs; assay type: functional, cell-based; conditions: HCT-116, 72 h
Procedure, shortened: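 Log-phase cells seeded in duplicate in 6-well plates; drug added 24 h after seeding. Cells harvested 72 h after drug exposure and counted with a cell counter. IC50 = drug concentration giving 50% reduction in cell number versus untreated control.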

Histone deacetylase 5 = Histone deacetylase 5 (Homo sapiens, UniProt Q9UQL6); experiment: Inhibition of human HDAC5 using fluorogenic tetrapeptide RHKKAc as substrate
[1] = biological target: T1, Protein deacetylase HDAC6 (Homo sapiens, UniProt Q9UBN7); experiment: Inhibition of human HDAC6 using fluorogenic tetrapeptide RHKKAc as substrate
T1 sequence (Q9UBN7 whole entry): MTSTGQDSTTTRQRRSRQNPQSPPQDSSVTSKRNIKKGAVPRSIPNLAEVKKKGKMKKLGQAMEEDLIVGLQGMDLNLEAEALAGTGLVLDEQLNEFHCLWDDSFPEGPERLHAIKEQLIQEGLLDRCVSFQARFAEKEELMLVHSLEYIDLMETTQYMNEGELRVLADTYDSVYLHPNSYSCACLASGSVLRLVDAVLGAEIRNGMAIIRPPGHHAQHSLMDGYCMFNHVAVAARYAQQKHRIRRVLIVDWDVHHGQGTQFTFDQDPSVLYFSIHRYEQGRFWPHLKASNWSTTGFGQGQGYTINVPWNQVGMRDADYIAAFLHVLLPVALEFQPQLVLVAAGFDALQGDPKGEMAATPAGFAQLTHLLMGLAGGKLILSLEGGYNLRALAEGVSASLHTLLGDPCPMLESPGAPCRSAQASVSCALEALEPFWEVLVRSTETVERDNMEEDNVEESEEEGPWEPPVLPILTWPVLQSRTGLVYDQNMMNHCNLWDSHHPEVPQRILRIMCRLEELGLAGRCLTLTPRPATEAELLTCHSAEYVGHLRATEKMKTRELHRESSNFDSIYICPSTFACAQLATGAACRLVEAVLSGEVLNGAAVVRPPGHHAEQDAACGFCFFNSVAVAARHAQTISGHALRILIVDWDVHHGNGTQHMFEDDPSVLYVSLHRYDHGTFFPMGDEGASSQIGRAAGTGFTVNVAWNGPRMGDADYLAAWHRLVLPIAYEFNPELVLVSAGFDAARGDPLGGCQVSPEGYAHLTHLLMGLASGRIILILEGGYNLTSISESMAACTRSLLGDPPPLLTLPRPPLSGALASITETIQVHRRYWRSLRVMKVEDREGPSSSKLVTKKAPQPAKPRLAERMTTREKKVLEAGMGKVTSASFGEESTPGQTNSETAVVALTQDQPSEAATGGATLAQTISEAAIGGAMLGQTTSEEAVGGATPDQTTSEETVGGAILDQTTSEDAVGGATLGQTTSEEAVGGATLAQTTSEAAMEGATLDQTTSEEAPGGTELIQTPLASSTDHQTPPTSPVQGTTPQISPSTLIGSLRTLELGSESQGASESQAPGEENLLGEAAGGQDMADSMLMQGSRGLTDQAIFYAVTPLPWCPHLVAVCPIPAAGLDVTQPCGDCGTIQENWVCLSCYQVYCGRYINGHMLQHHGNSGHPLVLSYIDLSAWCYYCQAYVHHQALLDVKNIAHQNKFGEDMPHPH

Histone deacetylase 8 = biological target: T2, Histone deacetylase 8 (Homo sapiens, UniProt Q9BY41); experiment: Inhibition of human HDAC8 using fluorogenic tetrapeptide RHKKAc as substrate
T2 sequence (Q9BY41 whole entry): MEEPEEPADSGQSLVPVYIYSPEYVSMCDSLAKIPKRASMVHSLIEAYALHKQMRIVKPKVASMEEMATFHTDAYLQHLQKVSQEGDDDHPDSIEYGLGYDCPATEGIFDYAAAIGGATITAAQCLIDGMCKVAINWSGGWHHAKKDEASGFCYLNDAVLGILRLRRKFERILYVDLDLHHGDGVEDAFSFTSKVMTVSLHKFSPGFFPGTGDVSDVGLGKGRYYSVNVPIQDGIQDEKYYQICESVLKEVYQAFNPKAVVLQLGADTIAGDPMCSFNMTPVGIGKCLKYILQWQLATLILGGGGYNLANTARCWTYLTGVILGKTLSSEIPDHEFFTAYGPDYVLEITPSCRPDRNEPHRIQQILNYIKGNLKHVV

Histone deacetylase 9 = Histone deacetylase 9 (Homo sapiens, UniProt Q9UKV0); experiment: Inhibition of human HDAC9 using fluorogenic tetrapeptide RHKKAc as substrate
[2] = biological target: T3, Polyamine deacetylase HDAC10 (Homo sapiens, UniProt Q969S8); experiment: Inhibition of human HDAC10 using fluorogenic tetrapeptide RHKKAc as substrate
T3 sequence (Q969S8 whole entry): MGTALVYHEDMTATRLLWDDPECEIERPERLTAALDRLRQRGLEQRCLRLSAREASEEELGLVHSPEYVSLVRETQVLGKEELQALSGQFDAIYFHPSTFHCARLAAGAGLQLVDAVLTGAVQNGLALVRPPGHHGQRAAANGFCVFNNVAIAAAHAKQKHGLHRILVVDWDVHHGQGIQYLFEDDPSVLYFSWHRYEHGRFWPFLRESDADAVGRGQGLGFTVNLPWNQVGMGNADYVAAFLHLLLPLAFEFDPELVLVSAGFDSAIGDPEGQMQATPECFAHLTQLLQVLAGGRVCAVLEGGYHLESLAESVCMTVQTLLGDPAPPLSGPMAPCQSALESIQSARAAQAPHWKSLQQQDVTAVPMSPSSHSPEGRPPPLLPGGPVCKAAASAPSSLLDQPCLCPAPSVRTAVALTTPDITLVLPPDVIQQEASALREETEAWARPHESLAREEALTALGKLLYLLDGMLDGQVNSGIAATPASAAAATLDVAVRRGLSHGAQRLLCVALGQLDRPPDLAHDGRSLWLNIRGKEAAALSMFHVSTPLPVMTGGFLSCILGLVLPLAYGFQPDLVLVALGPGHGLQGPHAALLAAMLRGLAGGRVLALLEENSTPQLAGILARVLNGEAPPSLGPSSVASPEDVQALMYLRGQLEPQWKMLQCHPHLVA

Histone deacetylase 11 = biological target: T4, Histone deacetylase 11 (Homo sapiens, UniProt Q96DB2); experiment: Inhibition of human HDAC11 using fluorogenic tetrapeptide RHKKAc as substrate
T4 sequence (Q96DB2 whole entry): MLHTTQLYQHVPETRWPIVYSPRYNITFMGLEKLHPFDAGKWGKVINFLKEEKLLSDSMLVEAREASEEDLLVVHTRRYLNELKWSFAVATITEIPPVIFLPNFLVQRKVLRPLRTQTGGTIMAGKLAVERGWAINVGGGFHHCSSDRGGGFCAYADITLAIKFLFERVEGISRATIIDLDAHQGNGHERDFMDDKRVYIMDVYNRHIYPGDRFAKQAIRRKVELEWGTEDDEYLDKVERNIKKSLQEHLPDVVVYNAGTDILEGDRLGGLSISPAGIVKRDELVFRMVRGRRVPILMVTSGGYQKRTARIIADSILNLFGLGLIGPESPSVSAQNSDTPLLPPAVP

IGROV-1 = experiment: Induction of apoptosis in human IGROV1 cells at IC80 after 72 hrs by TUNEL and flow cytometry analysis (reference value: 4%); assay type: functional

Chain of Histone deacetylase 9 (Q9UKV0 whole entry): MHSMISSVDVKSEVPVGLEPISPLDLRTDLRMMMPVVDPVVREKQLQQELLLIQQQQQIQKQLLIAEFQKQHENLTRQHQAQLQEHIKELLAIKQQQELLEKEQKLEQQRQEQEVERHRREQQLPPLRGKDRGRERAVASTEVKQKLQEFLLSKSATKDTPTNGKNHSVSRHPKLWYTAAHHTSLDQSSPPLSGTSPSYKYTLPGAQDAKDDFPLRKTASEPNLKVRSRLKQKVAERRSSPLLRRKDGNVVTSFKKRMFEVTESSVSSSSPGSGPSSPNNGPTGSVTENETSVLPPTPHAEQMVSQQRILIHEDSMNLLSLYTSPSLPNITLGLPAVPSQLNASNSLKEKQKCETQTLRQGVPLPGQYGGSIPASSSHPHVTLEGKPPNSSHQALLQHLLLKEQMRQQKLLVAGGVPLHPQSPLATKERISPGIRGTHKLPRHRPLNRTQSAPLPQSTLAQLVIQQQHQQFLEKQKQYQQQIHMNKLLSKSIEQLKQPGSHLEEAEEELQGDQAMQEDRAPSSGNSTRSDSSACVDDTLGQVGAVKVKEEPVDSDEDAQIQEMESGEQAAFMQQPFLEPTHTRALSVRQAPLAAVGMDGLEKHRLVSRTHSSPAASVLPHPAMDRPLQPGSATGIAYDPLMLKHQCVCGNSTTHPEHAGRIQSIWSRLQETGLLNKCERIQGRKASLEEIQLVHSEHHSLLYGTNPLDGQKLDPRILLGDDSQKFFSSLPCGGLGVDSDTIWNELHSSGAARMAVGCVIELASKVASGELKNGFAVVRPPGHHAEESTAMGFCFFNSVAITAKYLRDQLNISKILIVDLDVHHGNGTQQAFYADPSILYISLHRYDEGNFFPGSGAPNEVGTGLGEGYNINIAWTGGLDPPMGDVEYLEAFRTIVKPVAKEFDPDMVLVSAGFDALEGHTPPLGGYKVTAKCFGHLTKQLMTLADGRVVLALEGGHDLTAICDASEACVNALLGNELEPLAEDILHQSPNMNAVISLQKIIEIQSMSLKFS
Chain of Histone deacetylase 5 (Q9UQL6 whole entry): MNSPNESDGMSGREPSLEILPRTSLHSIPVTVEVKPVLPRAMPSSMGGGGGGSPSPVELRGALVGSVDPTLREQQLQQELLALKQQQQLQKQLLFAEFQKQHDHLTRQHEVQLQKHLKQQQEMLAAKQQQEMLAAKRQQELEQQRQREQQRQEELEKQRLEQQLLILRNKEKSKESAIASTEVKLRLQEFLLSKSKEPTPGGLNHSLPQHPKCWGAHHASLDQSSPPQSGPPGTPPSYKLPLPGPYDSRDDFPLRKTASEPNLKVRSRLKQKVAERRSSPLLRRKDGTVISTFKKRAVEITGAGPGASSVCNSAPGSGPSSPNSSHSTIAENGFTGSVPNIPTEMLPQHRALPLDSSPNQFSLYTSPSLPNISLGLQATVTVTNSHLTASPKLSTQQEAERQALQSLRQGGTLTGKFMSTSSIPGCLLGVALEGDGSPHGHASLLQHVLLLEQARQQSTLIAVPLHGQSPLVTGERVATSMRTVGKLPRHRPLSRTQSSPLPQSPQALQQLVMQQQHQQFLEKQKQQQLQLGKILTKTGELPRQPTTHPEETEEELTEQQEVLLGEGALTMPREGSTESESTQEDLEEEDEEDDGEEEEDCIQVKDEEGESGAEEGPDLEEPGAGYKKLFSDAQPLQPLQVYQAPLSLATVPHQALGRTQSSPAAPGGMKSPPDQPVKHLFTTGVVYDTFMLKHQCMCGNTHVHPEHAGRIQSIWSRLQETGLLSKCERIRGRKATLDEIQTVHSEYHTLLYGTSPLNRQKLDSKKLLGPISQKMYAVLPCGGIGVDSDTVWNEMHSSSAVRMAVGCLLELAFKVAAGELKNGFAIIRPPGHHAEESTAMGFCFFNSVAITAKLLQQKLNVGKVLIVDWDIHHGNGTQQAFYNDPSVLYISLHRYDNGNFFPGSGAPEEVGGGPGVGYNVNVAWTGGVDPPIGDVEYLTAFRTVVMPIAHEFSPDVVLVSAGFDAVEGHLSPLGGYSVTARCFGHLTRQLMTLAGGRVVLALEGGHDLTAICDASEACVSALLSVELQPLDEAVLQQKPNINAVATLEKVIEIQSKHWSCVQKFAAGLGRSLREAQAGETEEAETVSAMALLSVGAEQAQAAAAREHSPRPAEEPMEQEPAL

Row | Compound | IC50 (HCT-116) | IC50 (Histone deacetylase 5) | IC50 [1] | IC50 (Histone deacetylase 8) | IC50 (Histone deacetylase 9) | IC50 [2] | IC50 (Histone deacetylase 11) | Activity (IGROV-1)
1 | COc1ccc(-c2ccc(/C=C/C=C/C(=O)NO)cc2)cc1 | 2400 nM | > 100 µM | 3.26 µM | 1.56 µM | > 100 µM | > 100 µM | > 100 µM | 91%
2 | COc1ccc(-c2ccc(/C=C/C=C/C(=O)NO)cc2)cc1C12CC3CC(CC(C3)C1)C2 | 1800 nM | > 100 µM | 16.7 µM | 30.6 µM | > 100 µM | > 100 µM | 38.1 µM | 52%
